Broadly, the solubility is how much of the substance goes into solution per volume. The term MIC denotes the smallest concentration in the dilution series that meets the test's criterion for growth inhibition. Low values mean greater potency, high ones weaker potency. Usually MIC90 stands for the lowest concentration that inhibits either 90% of growth or 90% of the strains tested, depending on the study.

Our source for the solubility, MIC and MIC90 values is ChEMBL document CHEMBL4665898, “Semisynthetic Analogs of the Antibiotic Fidaxomicin-Design, Synthesis, and Biological Evaluation” (ACS Med Chem Lett, 2020).

Series [1] can be described thus: Aqueous solubility of the compound in phosphate buffer at pH 7 after 5 hrs by UHPLC analysis. The series is classed as physicochemical. In a few lines:
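Solid added to 1.0 mL pH 7 phosphate buffer containing 50 µg/mL caffeine internal standard until saturated. Stirred 5 h at room temperature, passed through a 0.22 µm filter, then run on C18 UHPLC with a water/MeCN + 0.1 % HCOOH gradient. Analyte/IS peak-area ratio was converted to concentration using a linear calibration from MeOH standards at 50–500 µg/mL.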

The subject of series [2] is Staphylococcus aureus. The series is described as follows: Antibacterial activity against Staphylococcus aureus ATCC 29213 incubated overnight by broth dilution method. The format is functional. In a few lines:
(§1)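 Strains pre-grown overnight at 37 °C on Mueller Hinton II agar; CLSI broth dilution, inoculum about 7.5 × 10^5 CFU/well. Compounds taken from 1.0 mg/mL stocks in 50 % methanol/H2O, diluted in H2O as 2-fold series. Plates held at 37 °C overnight; MIC read visually as lowest concentration with no growth.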
A general note: Broth dilution looks for growth in wells or tubes with falling amounts of substance.

In series [3] the test system is Clostridioides difficile. The series is described as follows: Antibacterial activity against Clostridium difficile 8260 incubated for 46 hrs in anaerobic condition by CLSI-based broth microdilution assay. The format is functional.
The subject of series [4] is Staphylococcus aureus. The series is described as follows: Antibacterial activity against Staphylococcus aureus by CLSI-based broth microdilution method. The format is functional. In outline: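 S. aureus ATCC29213 grown overnight at 37 °C on MH II agar. MIC by CLSI broth dilution at about 7.5 × 10^5 CFU/well. Compounds diluted 2-fold in water from 1.0 mg/mL stocks in 50% methanol. Plates incubated overnight at 37 °C. MIC is the lowest concentration with no growth, read by eye.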

Another series relates to Bacillus subtilis. The series is described as follows: Antibacterial activity against Bacillus subtilis DSM3256 incubated overnight by broth dilution method. The format is functional. In outline: as §1
The test system of series [5] is Mycobacterium tuberculosis. The series is described as follows: Antimycobacterial activity against recombinant Mycobacterium tuberculosis H37Rv expressed in green fluorescence protein by measuring increase in fluorescence after 10 days in presence of middlebrook 7H9/OADC medium by GFP reporter gene assay. The format is functional. As to conditions: 240 h, time 10 day. (In general: Reporter assays use an easily measured gene product as a stand-in for the process of interest.)

Series [6] has as its system Clostridioides difficile. The series is described as follows: Antibacterial activity against Clostridium difficile 8282 incubated for 46 hrs in anaerobic condition by CLSI-based broth microdilution assay. The series is classed as functional.
For series [7], the system named is Clostridioides difficile. The experiment in a line: Antibacterial activity against Clostridium difficile BAA-1805 incubated for 46 hrs in anaerobic condition by CLSI-based broth microdilution assay. The series is classed as functional.
Series [8] deals with Clostridioides difficile. The series is described as follows: Antibacterial activity against Clostridium difficile 8264 incubated for 46 hrs in anaerobic condition by CLSI-based broth microdilution assay. The series is classed as functional.
Series [9] concerns Clostridioides difficile. The series is described as follows: Antibacterial activity against Clostridium difficile 5680 incubated for 46 hrs in anaerobic condition by CLSI-based broth microdilution assay. The format is functional.
Series [10] concerns Clostridioides difficile. The experiment in a line: Antibacterial activity against Clostridium difficile incubated for 48 hrs by microbroth dilution method. The series is classed as functional. In a few lines: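 Per CLSI, anaerobic broth microdilution in Brucella broth with hemin, vitamin K and 5% laked horse blood. Isolates pre-grown anaerobically on supplemented Brucella blood agar, 35–37 °C, 44–48 h. Inoculum at 0.5 McFarland, diluted 1:10. 2-fold drug series from DMSO, 16–0.015 µg/mL. Incubated anaerobically at 35–37 °C and read at 46 h. MIC is the lowest concentration inhibiting visible growth.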

In series [11] the test system is Clostridioides difficile. The series is described as follows: Antibacterial activity against Clostridium difficile ATCC 9689 incubated for 46 hrs in anaerobic condition by CLSI-based broth microdilution assay. The format is functional. The settings on record: ATCC 9689 = DSM 1296.
Series [12] concerns Clostridioides difficile. The experiment in a line: Antibacterial activity against Clostridium difficile under anaerobic condition by CLSI-based broth microdilution assay. The series is classed as functional. In outline:
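Isolates streaked on Brucella agar with hemin, vitamin K and 5% sheep blood, anaerobic 35–37°C, 44–48 h. CLSI broth microdilution in Brucella broth with hemin, vitamin K, 5% laked horse blood. Test agents in DMSO, 2-fold series, 16–0.015 µg/mL. Inoculum from a 0.5 McFarland suspension diluted 1:10. Incubated anaerobically 35–37°C, read at 46 h; MIC = lowest concentration inhibiting visible growth.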

Series [13] concerns Clostridioides difficile. The experiment in a line: Antibacterial activity against Clostridium difficile ATCC 700057 incubated for 46 hrs in anaerobic condition by CLSI-based broth microdilution assay. The format is functional.
The test system of series [14] is Clostridioides difficile. The series is described as follows: Antibacterial activity against Clostridium difficile 8290 incubated for 46 hrs in anaerobic condition by CLSI-based broth microdilution assay. The format is functional.
Series [15] has as its system Clostridioides difficile. The series is described as follows: Antibacterial activity against Clostridium difficile ATCC 43255 incubated for 46 hrs in anaerobic condition by CLSI-based broth microdilution assay. The format is functional.
The test system of series [16] is Clostridioides difficile. The experiment in a line: Antibacterial activity against Clostridium difficile BAA-1875 incubated for 46 hrs in anaerobic condition by CLSI-based broth microdilution assay. The series is classed as functional.

Molecules are shown by their SMILES. In brackets after ≈: the same amount, converted by molar mass. Bounds are passed on as bounds.

As to `CCc1c(Cl)c(O)c(Cl)c(O)c1C(=O)O[C@@H]1[C@@H](O)[C@@H](OC)[C@@H](OC/C2=C\C=C\C[C@H](O)/C(C)=C/[C@H](CC)[C@@H](O[C@@H]3OC(C)(C)[C@@H](OC(=O)C(C)C)[C@H](O)[C@@H]3O)/C(C)=C/C(C)=C/C[C@@H]([C@@H](C)O)OC2=O)O[C@H]1C`, the concentration in solution in series [1] (solubility at 5 h) was 84 µg/mL (≈ 79.4 µM). Further, the MIC in the series on Staphylococcus aureus [2] was determined as 8 µg/mL (≈ 7.56 µM); in the series on Clostridioides difficile [3], 0.06 µg/mL (≈ 0.0567 µM); in the series with Staphylococcus aureus [4], 2 µg/mL (≈ 1.89 µM); with Bacillus subtilis it was 8 µg/mL (≈ 7.56 µM); against Clostridioides difficile [6], 0.03 µg/mL (≈ 0.0284 µM); against Clostridioides difficile [7], 0.12 µg/mL (≈ 0.113 µM). The MIC against Clostridioides difficile [8] is 0.12 µg/mL (≈ 0.113 µM); in the series on Clostridioides difficile [9], 0.06 µg/mL (≈ 0.0567 µM); with Clostridioides difficile [10], 0.25 µg/mL (≈ 0.236 µM); against Clostridioides difficile [11], no more than 0.015 µg/mL; in the series on Clostridioides difficile [12] it was 0.012 µg/mL (≈ 0.0113 µM); against Clostridioides difficile [13], 0.03 µg/mL (≈ 0.0284 µM). For the same compound, the MIC in the series on Clostridioides difficile [14], with Clostridioides difficile [15] and in the series on Clostridioides difficile [16] was 0.03 µg/mL (≈ 0.0284 µM) in each case. Moreover, the MIC90 in [5] is 0.25 µg/mL.
Take `CCc1c(Cl)c(OCCCn2cc(CCN3CCC(N)CC3)nn2)c(Cl)c(OCCCn2cc(CCN3CCC(N)CC3)nn2)c1C(=O)O[C@@H]1[C@@H](O)[C@@H](OC)[C@@H](OC/C2=C\C=C\C[C@H](O)/C(C)=C/[C@H](CC)[C@@H](O[C@@H]3OC(C)(C)[C@@H](OC(=O)C(C)C)[C@H](O)[C@@H]3O)/C(C)=C/C(C)=C/C[C@@H]([C@@H](C)O)OC2=O)O[C@H]1C`: in [1], the solubility at 5 h is 451 µg/mL (≈ 295 µM). In addition, the MIC against Staphylococcus aureus [2] is greater than 64 µg/mL; against Clostridioides difficile [3], greater than 16 µg/mL; against Bacillus subtilis, 8 µg/mL (≈ 5.23 µM); in the series with Clostridioides difficile [6] it was greater than 16 µg/mL; in the series on Clostridioides difficile [7], greater than 16 µg/mL; in the series on Clostridioides difficile [8], greater than 16 µg/mL. In addition, the MIC with Clostridioides difficile [9], against Clostridioides difficile [11], against Clostridioides difficile [13], in the series with Clostridioides difficile [14], in the series with Clostridioides difficile [15] and with Clostridioides difficile [16] was greater than 16 µg/mL each time. The MIC90 in series [5] was 16 µg/mL.
